Values after ≈ are worked out from the molar mass of the structure shown.
Key:
[1] = test system: Staphylococcus aureus; experiment: Antibacterial activity against aminoglycoside-resistant Staphylococcus aureus expressing APH(2'') + AAC(6') by broth microdilution method; assay type: functional
Procedure, shortened: (§1)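 MICs were measured by broth microdilution following CLSI guidance. The strains formed a 25-strain screening panel with diverse aminoglycoside resistance mechanisms. The panel included Gram-negative and S. aureus strains carrying key aminoglycoside-modifying enzymes, strains with altered permeability or efflux, and an armA ribosomal methyltransferase strain.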

[2] = test system: Acinetobacter; experiment: Antibacterial activity against aminoglycoside-resistant Acinetobacter spp. expressing APH(3')-6 by broth microdilution method; assay type: functional
Procedure, shortened: (§2)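 Clinical aminoglycoside-resistant isolates were each carrying a single aminoglycoside-modifying enzyme. […] MICs were determined by CLSI broth microdilution.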

[3] = test system: Acinetobacter calcoaceticus; experiment: Antibacterial activity against aminoglycoside-resistant Acinetobacter calcoaceticus expressing AAC(6')-1 by broth microdilution method; assay type: functional; procedure, shortened: as §2
[4] = test system: Pseudomonas aeruginosa; experiment: Antibacterial activity against Pseudomonas aeruginosa ATCC 27853 by broth microdilution method; assay type: functional
[5] = test system: Pseudomonas aeruginosa; experiment: Antibacterial activity against wild type Pseudomonas aeruginosa expressing efflux pump by broth microdilution method; assay type: functional
Procedure, shortened: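 MIC was determined by CLSI broth microdilution, read in μg/ml. The strain came from a 25-strain screening panel with diverse aminoglycoside resistance mechanisms. The panel included strains with changes in permeability or efflux, key aminoglycoside-modifying enzymes and an armA methyltransferase strain.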

[6] = test system: Pseudomonas aeruginosa; experiment: Antibacterial activity against efflux pump deficient Pseudomonas aeruginosa by broth microdilution method; assay type: functional
[7] = test system: Pseudomonas aeruginosa; experiment: Antibacterial activity against Pseudomonas aeruginosa expressing AAC(3)-1 by broth microdilution method; assay type: functional
[8] = test system: Pseudomonas aeruginosa; experiment: Antibacterial activity against Pseudomonas aeruginosa expressing AAC(6')-2 by broth microdilution method; assay type: functional
[9] = test system: Citrobacter; experiment: Antibacterial activity against Citrobacter spp. by broth microdilution method; assay type: functional
Procedure, shortened: (§3)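 MICs were determined by CLSI broth microdilution against clinical isolate panels that included aminoglycoside-resistant isolates. […] MIC90 was derived per group and not calculated when n was <10. Imipenem, ceftobiprole, ciprofloxacin and tigecycline MICs were also determined for the resistant isolates.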

[10] = test system: Enterobacter sp.; experiment: Antibacterial activity against Enterobacter spp. by broth microdilution method; assay type: functional; procedure, shortened: as §3
[11] = test system: Klebsiella sp.; experiment: Antibacterial activity against Klebsiella spp. by broth microdilution method; assay type: functional; procedure, shortened: as §3
[12] = test system: Proteus mirabilis; experiment: Antibacterial activity against Proteus mirabilis by broth microdilution method; assay type: functional; procedure, shortened: as §3
[13] = Antibacterial activity against indole positive Proteae by broth microdilution method; assay type: functional; procedure, shortened: as §3
[14] = test system: Staphylococcus sp.; experiment: Antibacterial activity against Staphylococcus spp. by broth microdilution method; assay type: functional; procedure, shortened: as §3
[15] = test system: Acinetobacter sp.; experiment: Antibacterial activity against Acinetobacter spp. by broth microdilution method; assay type: functional; procedure, shortened: as §3
[16] = test system: Pseudomonas aeruginosa; experiment: Antibacterial activity against Pseudomonas aeruginosa by broth microdilution method; assay type: functional; procedure, shortened: as §3
[17] = test system: Citrobacter freundii; experiment: Antibacterial activity against aminoglycoside-resistant Citrobacter freundii expressing AAC(3)-2 by broth microdilution method; assay type: functional; procedure, shortened: as §2
[18] = test system: Enterobacter cloacae; experiment: Antibacterial activity against aminoglycoside-resistant Enterobacter cloacae expressing AAC(3)-2 by broth microdilution method; assay type: functional; procedure, shortened: as §2
[19] = test system: Klebsiella pneumoniae; experiment: Antibacterial activity against aminoglycoside-resistant Klebsiella pneumoniae expressing AAC(3)-2 by broth microdilution method; assay type: functional; procedure, shortened: as §2
[20] = test system: Serratia liquefaciens; experiment: Antibacterial activity against aminoglycoside-resistant Serratia liquefaciens expressing AAC(3)-2 by broth microdilution method; assay type: functional; procedure, shortened: as §2
[21] = test system: Escherichia coli; experiment: Antibacterial activity against aminoglycoside-resistant Escherichia coli expressing AAC(3)-4 by broth microdilution method; assay type: functional; procedure, shortened: as §2
[22] = test system: Citrobacter freundii; experiment: Antibacterial activity against aminoglycoside-resistant Citrobacter freundii expressing AAC(6')-1 by broth microdilution method; assay type: functional; procedure, shortened: as §2
[23] = test system: Klebsiella aerogenes; experiment: Antibacterial activity against aminoglycoside-resistant Enterobacter aerogenes expressing AAC(6')-1 by broth microdilution method; assay type: functional; procedure, shortened: as §2
[24] = test system: Escherichia coli; experiment: Antibacterial activity against aminoglycoside-resistant Escherichia coli expressing AAC(6')-1 by broth microdilution method; assay type: functional; procedure, shortened: as §2
[25] = test system: Klebsiella pneumoniae; experiment: Antibacterial activity against aminoglycoside-resistant Klebsiella pneumoniae expressing AAC(6')-1 by broth microdilution method; assay type: functional; procedure, shortened: as §2
[26] = test system: Serratia marcescens; experiment: Antibacterial activity against aminoglycoside-resistant Serratia marcescens expressing AAC(6')-1 by broth microdilution method; assay type: functional; procedure, shortened: as §2
[27] = test system: Staphylococcus aureus; experiment: Antibacterial activity against aminoglycoside-resistant Staphylococcus aureus expressing ANT(4',4'')-2 by broth microdilution method; assay type: functional; procedure, shortened: as §2
[28] = test system: Staphylococcus epidermidis; experiment: Antibacterial activity against aminoglycoside-resistant Staphylococcus epidermidis expressing ANT(4',4'')-2 by broth microdilution method; assay type: functional; procedure, shortened: as §2
[29] = test system: Staphylococcus aureus; experiment: Antibacterial activity against aminoglycoside-resistant Staphylococcus aureus expressing APH(2'') + AAC(6')-1 by broth microdilution method; assay type: functional; procedure, shortened: as §2
[30] = test system: Acinetobacter baumannii; experiment: Antibacterial activity against aminoglycoside-resistant Acinetobacter baumannii expressing ANT(2'')-1 by broth microdilution method; assay type: functional; procedure, shortened: as §2
[31] = test system: Acinetobacter baumannii; experiment: Antibacterial activity against aminoglycoside-resistant Acinetobacter baumannii expressing APH(3')-6 by broth microdilution method; assay type: functional; procedure, shortened: as §2
[32] = test system: Pseudomonas aeruginosa; experiment: Antibacterial activity against aminoglycoside-resistant Pseudomonas aeruginosa expressing AAC(6')-2 by broth microdilution method; assay type: functional; procedure, shortened: as §2
[33] = test system: Pseudomonas aeruginosa; experiment: Antibacterial activity against aminoglycoside-resistant Pseudomonas aeruginosa expressing ANT(2'')-1 by broth microdilution method; assay type: functional; procedure, shortened: as §2
[34] = test system: Staphylococcus epidermidis; experiment: Antibacterial activity against aminoglycoside-resistant Staphylococcus epidermidis expressing APH(3')-3 by broth microdilution method; assay type: functional
[35] = test system: Escherichia coli; experiment: Antibacterial activity against aminoglycoside-resistant Escherichia coli expressing ANT(6')-1 by broth microdilution method; assay type: functional; procedure, shortened: as §2
[36] = test system: Escherichia coli; experiment: Antibacterial activity against Escherichia coli ATCC 25922 by broth microdilution method; assay type: functional; procedure, shortened: as §1
[37] = test system: Escherichia coli; experiment: Antibacterial activity against aminoglycoside-resistant Escherichia coli expressing armA methylase by broth microdilution method; assay type: functional; procedure, shortened: as §1
[38] = test system: Serratia marcescens; experiment: Antibacterial activity against aminoglycoside-resistant Serratia marcescens expressing ANT(2''), AAC(6') by broth microdilution method; assay type: functional; procedure, shortened: as §1
[39] = test system: Staphylococcus aureus; experiment: microbe, parasite or virus in culture
[40] = test system: Staphylococcus aureus; experiment: microbe, parasite or virus in culture; remark: listed apart in the source
[41] = test system: Escherichia coli; experiment: Antibacterial activity against aminoglycoside-resistant Escherichia coli expressing APH(3')-1b by broth microdilution method
[42] = test system: Escherichia coli; experiment: Antibacterial activity against aminoglycoside-resistant Escherichia coli expressing AAC(3)-IVa by broth microdilution method
[43] = test system: Serratia marcescens; experiment: Antibacterial activity against aminoglycoside-resistant Serratia marcescens expressing ANT(2'')-I by broth microdilution method
[44] = test system: Enterobacter cloacae; experiment: Antibacterial activity against aminoglycoside-resistant Enterobacter cloacae expressing ANT(2'')-I by broth microdilution method
[45] = test system: Klebsiella pneumoniae; experiment: Antibacterial activity against aminoglycoside-resistant Klebsiella pneumoniae expressing ANT(2'')-I by broth microdilution method
[46] = test system: Pluralibacter gergoviae; experiment: Antibacterial activity against aminoglycoside-resistant Enterobacter gergoviae expressing ANT(2'')-I by broth microdilution method

Structure (SMILES): CN[C@@H]1[C@@H](O)[C@@H](O[C@@H]2[C@@H](O)[C@H](O[C@H]3OC(CNCCO)=CC[C@H]3N)[C@@H](N)C[C@H]2NC(=O)[C@@H](O)CCN)OC[C@]1(C)O [PLAZOMICIN]
- MIC [1]: 4 µg/mL
- MIC [2]: 1 µg/mL (≈ 1.69 µM)
- MIC [3]: 2 µg/mL (≈ 3.37 µM)
- MIC [4]: 2 µg/mL (≈ 3.37 µM)
- MIC [5]: 4 µg/mL (≈ 6.75 µM)
- MIC [6]: 0.125 µg/mL (≈ 0.211 µM)
- MIC [7]: 8 µg/mL (≈ 13.5 µM)
- MIC [8]: 2 µg/mL (≈ 3.37 µM)
- MIC50 [9]: 0.5 µg/mL (≈ 0.844 µM)
- MIC50 [10]: 0.5 µg/mL (≈ 0.844 µM)
- MIC90 [10]: 1 µg/mL (≈ 1.69 µM)
- MIC50 [11]: 0.5 µg/mL (≈ 0.844 µM)
- MIC90 [11]: 1 µg/mL (≈ 1.69 µM)
- MIC50 [12]: 4 µg/mL (≈ 6.75 µM)
- MIC90 [12]: 8 µg/mL (≈ 13.5 µM)
- MIC50 [13]: 8 µg/mL (≈ 13.5 µM)
- MIC50 [14]: 1 µg/mL (≈ 1.69 µM)
- MIC90 [14]: 2 µg/mL (≈ 3.37 µM)
- MIC50 [15]: 16 µg/mL (≈ 27 µM)
- MIC90 [15]: 32 µg/mL (≈ 54 µM)
- MIC50 [16]: 8 µg/mL (≈ 13.5 µM)
- MIC90 [16]: 64 µg/mL (≈ 108 µM)
- MIC [17]: 1 µg/mL (≈ 1.69 µM)
- MIC [18]: 1 µg/mL (≈ 1.69 µM)
- MIC [19]: 1 µg/mL (≈ 1.69 µM)
- MIC [20]: 1 µg/mL (≈ 1.69 µM)
- MIC [21]: 1 µg/mL (≈ 1.69 µM)
- MIC [22]: 1 µg/mL (≈ 1.69 µM)
- MIC [23]: 1 µg/mL (≈ 1.69 µM)
- MIC [24]: 1 µg/mL (≈ 1.69 µM)
- MIC [25]: 1 µg/mL (≈ 1.69 µM)
- MIC [26]: 1 µg/mL (≈ 1.69 µM)
- MIC [27]: 1 µg/mL (≈ 1.69 µM)
- MIC [28]: 1 µg/mL (≈ 1.69 µM)
- MIC [29]: 1 µg/mL
- MIC [30]: 2 µg/mL (≈ 3.37 µM)
- MIC [31]: 3 µg/mL (≈ 5.06 µM)
- MIC [32]: 6 µg/mL (≈ 10.1 µM)
- MIC [33]: 3 µg/mL (≈ 5.06 µM)
- MIC [34]: 1 µg/mL (≈ 1.69 µM)
- MIC [35]: 0.25 µg/mL (≈ 0.422 µM)
- MIC [36]: 1 µg/mL (≈ 1.69 µM)
- MIC [37]: > 64 µg/mL
- MIC [38]: 2 µg/mL (≈ 3.37 µM)
- MIC [39]: 0.5 µg/mL (≈ 0.844 µM)
- MIC [40]: 1 µg/mL (≈ 1.69 µM)
- MIC [41]: 0.25 µg/mL (≈ 0.422 µM)
- MIC [42]: 1 µg/mL (≈ 1.69 µM)
- MIC [43]: 1 µg/mL (≈ 1.69 µM)
- MIC [44]: 1 µg/mL (≈ 1.69 µM)
- MIC [45]: 1 µg/mL (≈ 1.69 µM)
- MIC [46]: 1 µg/mL (≈ 1.69 µM)

Source: ChEMBL document CHEMBL1687796, “Synthesis and spectrum of the neoglycoside ACHN-490” (2010)
